In brackets after ≈: the same amount, converted by molar mass. Activity calls are given as the source filed them.

Series [1] is described as follows: Therapeutic index, ratio of MCC for human HeLa cells to MIC for Helicobacter pylori. In kind it is cell-based. The following applies: read-out: TI.
A short description of series [2]: Cytotoxicity in human HeLa cells after 24 hrs by XTT assay. The series is classed as cell-based. A digest of the protocol: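 HeLa cells, 30,000 per well in DMEM with 10% fetal serum and penicillin/streptomycin. Compound added from DMSO to final 0.1, 0.25, 0.5, 1, 10, 25, 50, 75, 100 µM; DMSO-only controls. 24 h at 37 °C, then medium exchanged for phenol red-free medium, XTT-PMS added, 4 h at 37 °C, absorbance read at 450 and 500 nm. Two experiments, each in triplicate.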
In general terms: Tetrazolium dyes change colour on reduction, which living cells bring about.

The test system of series [3] is Helicobacter pylori. Briefly: Antibacterial activity against Helicobacter pylori after 28 hrs by microdilution method. In kind it is functional. (In general: Broth dilution looks for growth in wells or tubes with falling amounts of substance.)
Series [4] in a line: Binding affinity to Helicobacter pyroli flavodoxin expressed in Escherichia coli by isothermal titration calorimetry analysis. Set-up: species or system Helicobacter pylori. Put shortly:
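ITC at 25°C: degassed 20 µM protein titrated with ~500 µM inhibitor, both in 50 mM EPPS pH 9.0, 5% DMSO. Injection heats fitted to a 1:1 binding model for Kd.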

For series [5], the system named is Helicobacter pylori. Nature of the series: Bactericidal activity against Helicobacter pylori at 2 times MIC. In kind it is functional, organism-based.

Consider `O=[N+]([O-])/C=C/c1cc(Cl)cc(Cl)c1`, for which the selectivity ratio in series [1] was determined as 0.8. Also, in series [2], the MCC at 24 h came to 2 µM. In addition, in series [3], the MIC (usually the smallest concentration in the dilution series that meets the test's criterion for growth inhibition) stood at 2.4 µM (≈ 0.523 µg/mL). Moreover, in series [4], the Kd (commonly a measure of binding affinity in units of concentration) was determined as 0.67 µM.
With `O=[N+]([O-])/C=C/c1ccc(I)cc1`, in series [1], the selectivity ratio was determined as 9.4. The molecule further yielded an MCC at 24 h in series [2] of 10 µM. Besides, in series [5], the outcome was Active. For the same molecule, in series [3], inhibition of growth (MIC) required 1.06 µM (≈ 0.292 µg/mL). This molecule displayed a Kd in series [4] of 6.6 µM.
In series [2], `COc1ccc(CCCSc2ccc([N+](=O)[O-])c3nonc23)cc1` returned an MCC at 24 h of 1 µM.
On the same count and under the same terms, with `COc1ccc(CSc2ccc(N)c3nonc23)cc1` the figure was 100 µM.
For `O=[N+]([O-])C1=Cc2cc(Cl)cc(Cl)c2OC1c1ccc(Br)cc1` (configuration not stated), the dissociation constant Kd in series [4] was 25 µM.
`O=[N+]([O-])/C=C/c1c(F)c(F)c(F)c(F)c1F`: in series [1], the selectivity ratio was found to be 0.001. The MCC at 24 h in series [2] is 0.01 µM. Besides, the minimal inhibitory concentration (MIC) in series [3] came out at 8 µM (≈ 1.91 µg/mL). The molecule also registered a dissociation constant Kd in series [4] of 10 µM.
In series [2], `COC(=O)/C=C/c1cc(C(F)(F)F)cc(C(F)(F)F)c1` displayed an MCC at 24 h of 100 µM.
In the case of `COC(=O)C1=C(c2ccccc2Cl)Oc2ccc([N+](=O)[O-])cc2C1`, the MCC at 24 h in series [2] came out at 70 µM.
On to `O=[N+]([O-])/C=C/c1ccc(Cl)c(C(F)(F)F)c1`, for which the selectivity ratio in series [1] stood at 4.7. For the same molecule, the MCC at 24 h in series [2] stood at 5 µM. The molecule further registered an MIC in series [3] of 1.06 µM (≈ 0.267 µg/mL). The molecule also returned a Kd in series [4] of 2.8 µM.
On to `O=[N+]([O-])/C=C/c1cc(C(F)(F)F)ccc1F`, for which, in series [1], the selectivity ratio came out at 15.1. For the same molecule, the MCC at 24 h in series [2] worked out at 8 µM. For the same molecule, in series [3], it took 0.53 µM (≈ 0.125 µg/mL) to inhibit growth (MIC). The molecule further displayed a Kd in series [4] of 4.4 µM.
In the case of `CN(C)c1ccc([N+](=O)[O-])c2nonc12`, the MCC at 24 h in series [2] is 100 µM.
Turning to `O=C(O)/C=C/c1cc(C(F)(F)F)cc(C(F)(F)F)c1`, the MCC at 24 h in series [2] came to 100 µM.
As for `COc1ccc(C2(C)SCc3cc(C)c(C)cc3CS2)cc1`, the MCC at 24 h in series [2] came out at 100 µM.
As for `O=[N+]([O-])/C=C/c1ccc(F)cc1Br`, in series [1], the selectivity ratio was determined as 2.1. Further, the MCC at 24 h in series [2] stood at 10 µM. The same molecule displayed an MIC in series [3] of 4.8 µM (≈ 1.18 µg/mL). Moreover, the Kd in series [4] was found to be 19 µM.
Molecule `O=[N+]([O-])/C=C/c1cc(Cl)cc(Br)c1` registered an MCC at 24 h in series [2] of 2.7 µM. Moreover, binding in series [4] was put at a Kd of 10 µM.
As to `COc1cccc(/C=C(\C)[N+](=O)[O-])c1`, the selectivity ratio in series [1] was determined as 0.3. The MCC at 24 h in series [2] was 0.7 µM. For the same molecule, inhibition of growth in series [3] (MIC) required 2.4 µM (≈ 0.464 µg/mL). Besides, in series [4], the Kd worked out at 5.5 µM.
As to `O=[N+]([O-])C1=Cc2cc(Cl)ccc2OC1c1ccc(Cl)cc1` (configuration not stated), the MCC at 24 h in series [2] was 6 µM.
As to `O=[N+]([O-])C1=Cc2cc(Cl)ccc2NC1c1ccc(F)cc1` (configuration not stated), in series [4], the equilibrium dissociation constant (Kd) is 33 µM. This lies in the double-digit micromolar range.
With `O=[N+]([O-])C1=Cc2c(ccc3ccccc23)OC1c1ccc(F)cc1` (configuration not stated), the selectivity ratio in series [1] turned out to be 8.3. Moreover, the MCC at 24 h in series [2] amounted to 10 µM. In addition, in series [5], the result was Active. For the same molecule, in series [3], the minimal inhibitory concentration (MIC) was determined as 1.2 µM (≈ 0.386 µg/mL). The same molecule displayed a Kd in series [4] of 0.78 µM.
Consider `COc1ccc(CSc2ccc(S(N)(=O)=O)c3nonc23)cc1`, for which the MCC at 24 h in series [2] amounted to 12 µM.
For the molecule `O=[N+]([O-])/C=C/c1cc(C(F)(F)F)cc(C(F)(F)F)c1`, the selectivity ratio in series [1] was 1.5. Also, in series [2], the MCC at 24 h amounted to 3.5 µM. Moreover, 2.4 µM (≈ 0.684 µg/mL) was the least that counted as inhibitory in series [3] (MIC). The same molecule had an equilibrium dissociation constant (Kd) in series [4] of 3.5 µM.
On to `O=[N+]([O-])/C=C/c1ccccc1I`, for which, in series [1], the selectivity ratio amounted to 0.2. Besides, the MCC at 24 h in series [2] came out at 1 µM. The molecule also displayed an MIC in series [3] of 4.8 µM (≈ 1.32 µg/mL). This molecule came in with a dissociation constant Kd in series [4] of 16 µM.
Turning to `O=C(OCCSc1ccc([N+](=O)[O-])c2nonc12)c1ccc(Cl)cc1Cl`, the MCC at 24 h in series [2] worked out at 4 µM.
Still for that read-out and setting: for `O=C(Nc1ccc(Cl)cc1Cl)OCCSc1ccc([N+](=O)[O-])c2nonc12` the value was 1.7 µM.
Take `O=[N+]([O-])/C=C/c1ccc(Br)cc1`: the selectivity ratio in series [1] is 15.1. In series [2], this molecule displayed an MCC at 24 h of 8 µM. The outcome in series [5] was Active. In series [3], this molecule returned a minimum inhibitory concentration (MIC) of 0.53 µM (≈ 0.121 µg/mL). The molecule also returned a Kd in series [4] of 4.1 µM.
In series [2], `Cc1ccc(Sc2ccc([N+](=O)[O-])c3nonc23)cc1` showed an MCC at 24 h of 1.3 µM.
As for `NS(=O)(=O)c1ccc(SCCO)c2nonc12`, the MCC at 24 h in series [2] amounted to 100 µM.
Regarding `O=[N+]([O-])/C=C/c1ccccc1C(F)(F)F`, the selectivity ratio in series [1] came to 0.04. For the same molecule, the MCC at 24 h in series [2] worked out at 0.1 µM. In series [3], this molecule yielded a minimum inhibitory concentration (MIC) of 2.4 µM (≈ 0.521 µg/mL). Also, in series [4], binding was characterised by a dissociation constant (Kd) of 8.8 µM.
As to `COc1ccc(C(=O)OCCSc2ccc([N+](=O)[O-])c3nonc23)cc1`, in series [2], the MCC at 24 h worked out at 8 µM.
In series [2], `O=C(Nc1ccccc1)OCCSc1ccc([N+](=O)[O-])c2nonc12` returned an MCC at 24 h of 2.2 µM.
`O=[N+]([O-])C1=Cc2cc(Cl)cc(Cl)c2OC1c1ccc(I)cc1` (configuration not stated) gave an MCC at 24 h in series [2] of 10 µM.
`O=[N+]([O-])C1=Cc2cc(Cl)ccc2OC1c1ccc(F)cc1` (configuration not stated) had an MCC at 24 h in series [2] of 6 µM.
As for `COc1ccc(Sc2ccc([N+](=O)[O-])c3nonc23)cc1`, the selectivity ratio in series [1] is 1.5. In series [2], the MCC at 24 h was 3 µM. Further, the outcome in series [5] was Active. Moreover, in series [3], the lowest concentration to inhibit growth (MIC) was 2 µM (≈ 0.607 µg/mL). Further, binding in series [4] was characterised by a dissociation constant (Kd) of 2.6 µM.
With `O=[N+]([O-])/C=C/c1ccc(F)cc1`, the selectivity ratio in series [1] was 18.9. In addition, in series [2], the MCC at 24 h stood at 20 µM. The outcome in series [5] was Active. Further, it took 1.06 µM (≈ 0.177 µg/mL) to inhibit growth in series [3] (MIC). Further, the Kd in series [4] is 40 µM.
Regarding `O=[N+]([O-])/C=C/c1c(F)cc(Cl)cc1F`, the selectivity ratio in series [1] turned out to be 37.7. This molecule also came in with an MCC at 24 h in series [2] of 20 µM. In addition, the outcome in series [5] was Active. For the same molecule, it took 0.53 µM (≈ 0.116 µg/mL) to inhibit growth in series [3] (MIC). For the same molecule, in series [4], the Kd amounted to 7.4 µM.
Regarding `CCOC(=O)C1=Cc2cc(Cl)cc(Cl)c2OC1c1ccc(F)cc1` (configuration not stated), in series [2], the MCC at 24 h turned out to be 12 µM.
In turn, `Brc1cccc2nsnc12` had an MCC at 24 h in series [2] of 100 µM.
`O=[N+]([O-])C1=Cc2cc(Cl)cc(Cl)c2OC1c1ccc(F)cc1` (configuration not stated) showed an MCC at 24 h in series [2] of 6 µM.
Consider `CSc1ccc(C2Oc3ccccc3C=C2[N+](=O)[O-])cc1` (configuration not stated), for which, in series [2], the MCC at 24 h turned out to be 1 µM.
Regarding `O=[N+]([O-])/C=C/c1cccc(C(F)(F)F)c1`, in series [1], the selectivity ratio is 8.4. The molecule further had an MCC at 24 h in series [2] of 40 µM. Besides, the outcome in series [5] was Active. The same molecule returned an MIC in series [3] of 4.75 µM (≈ 1.03 µg/mL). In addition, in series [4], binding was put at a Kd of 7.9 µM.
As for `COc1ccc(CSc2ccc([N+](=O)[O-])c3nonc23)cc1`, in series [2], the MCC at 24 h is 1.7 µM.

The values are drawn from ChEMBL document CHEMBL2406954, “Improved flavodoxin inhibitors with potential therapeutic effects against Helicobacter pylori infection” (J Med Chem, 2013).
